# TRPC4 PAM: allosterically enhances the mouse TRPC4 cation channel | Q9QUQ5 | HEK293 TRPC4beta/mu-opioid, DAMGO EC20, Fluo-4 Ca2+ flux; hits give high values | B-score at 10 µM | 310,000 tested, 0.42% active | AID 2227;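 active means B-score of calcium response area above 5 SD of library B-scores, with initial fluorescence ratio within 5 SD of library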;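 further: B-score of integrated fluorescence ratio over time as area under calcium response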
# TRPC6 inh: inhibitors of mouse TRPC6 channel | HEK293-TRPC6, membrane potential dye, ACh-evoked depolarization; hits give low values | B-score at 10 µM | 310,000 tested, 1.1% active | AID 2553;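 active means B-score under library mean minus 3 SD, initial fluorescence not abnormally high, positive integrated signal ratio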;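 further: B-score derived from integrated fluorescence ratio over the kinetic read; more negative B-score means stronger inhibition of depolarization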
# TRPC4 agonist: opens the mouse TRPC4 cation channel; AID 2237; Q9QUQ5; 310,000 tested, 0.49% active; B-score at 10 µM; HEK293 TRPC4beta/mu-opioid, Fluo4 calcium fluorescence; hits give high values;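 active means B-score above 5 SD of library B-scores, and initial fluorescence ratio not above library mean plus 5 SD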;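 further: positive B-score marks a calcium rise read as TRPC4 activation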
#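 Assay system: HEK293 stable line with TRPC4beta plus mu-opioid receptor. Times: dye 45 min RT, read 110 s. Measured by: kinetic Fluo4 calcium fluorescence. Measure: B score of integrated ratio. Controls: assay buffer as low control, maximal DAMGO as high control.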
# TRPC6 activator: mouse TRPC6 channel activation. Q61143. HEK293-TRPC6 membrane potential dye fluorescence; hits give high values. B-score at 10 µM. 310,000 tested, 0.13% active;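 active means B-score of the integrated fluorescence ratio above library mean plus 3 SD, and starting fluorescence ratio within library mean plus 5 SD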;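 further: higher score means more depolarization so channel activation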
# FID counter: counter-screen for HCV NS3 helicase inhibitors: DNA intercalator displacement. inhibition, % at 7.9 µM. AID 1845. 290,000 tested, 0.17% active. DNA fluorescent intercalator displacement, fluorescence; in the data active means inhibition above about 37%;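 further: 0% = vehicle and 100% = reference compound; higher means more ethidium bromide displaced from hairpin DNA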
# TRPC4 block: TRPC4 (mouse) channel inhibition; 300,000 tested, 0.39% active; B-score at 10 µM; AID 2247; HEK293 TRPC4beta/mu-opioid, DAMGO-evoked Fluo4 calcium flux; hits give low values;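 active means B-score over 3 SD under the library average, no early fluorescence shift, positive overall ratio signal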
#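 Assay system: TRPC4beta/mu-opioid receptor HEK293 cell line; compound dosing: single concentration per test compound; detection: Fluo4 Ca2+ flux fluorescence; evaluation: per-well B score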
# Starred values were filed as active, the others as inactive; i = inactive; . = no result given. This is a sample that favours compounds with a hit; in the whole collection about 2.3% have one here.
SMILES,TRPC4 PAM,TRPC6 inh,TRPC4 agonist,TRPC6 activator,FID counter,TRPC4 block
COc1ccc(C(CNC(=O)C(C)Oc2ccc(Br)cc2)N2CCCC2)cc1 (configuration not stated),i,i,i,i,.,i
O=C(NC1CCCCCC1)c1ccc(Cl)c(S(=O)(=O)N2CCOCC2)c1,i,i,i,i,-29.7,i
c1ccc(-c2nc(NCc3ccco3)c3ccccc3n2)nc1,i,i,i,i,1.1,-6*
CN(C)CCN(C(=O)c1cccc2ccccc12)c1nc2cc3c(cc2s1)OCO3,i,i,73*,i,21.5,i
Clc1ccccc1OCCCCN1CCNCC1,12*,i,i,i,9.3,i
COc1cccc(NC(=O)c2ccc(NCCCN3CCC(C)CC3)c([N+](=O)[O-])c2)c1,i,i,i,i,26.2,i
CCc1ccc2nc(N(CCCN(C)C)C(=O)c3ccc(C(=O)c4ccccc4)cc3)sc2c1,i,i,i,i,37.7*,i
OC(CN1CCOCC1)(c1ccccc1)c1ccccn1 (configuration not stated),i,i,i,i,-2.0,i
C#CCOCCOCCOCCNc1nc(N2CCN(C(=O)[C@H](CCCCN)n3cc([C@@H](N)CC(C)C)nn3)CC2)nc(N2CCN(C(=O)[C@H](CCCCN)n3cc([C@@H](N)CC(C)C)nn3)CC2)n1,i,i,i,i,58.0*,i
CCCCc1c(O)nc(SCC(=O)O)[nH]c1=O,i,i,i,i,13.9,i
COc1ccc(N2CCN(c3cc(C)c4ccc(C)cc4n3)CC2)cc1,12*,i,i,i,-3.3,i
COc1ccc(N(C)S(=O)(=O)c2ccc3c(c2)CCN3C(=O)C2CC2)c(OC)c1,i,i,i,i,-37.1,i
Cc1cnc(C(=O)Nc2cc(S(=O)(=O)N3CCOCC3)ccc2N2CCN(C)CC2)cn1,11*,i,i,i,11.8,i
CCn1cnc2scc(-c3ccccc3)c2c1=O,i,i,i,i,-3.0,i
O=C(Nc1ccccc1C(=O)NCCCN1CCOCC1)c1ccc(Cl)cc1,i,i,i,i,16.3,i
Cn1c(=O)[nH]c(=O)c2c1nc(CN1CCN(c3cccc(Cl)c3)CC1)n2CCc1ccccc1,i,i,i,i,-5.8,i
CC(C)CCn1c(=O)c2ccccc2n2c(CCC(=O)NC3CCN(Cc4ccccc4)CC3)nnc12,i,i,i,i,17.5,i
O=C(O)COCC(=O)N1CCCN(c2nccc(C(F)(F)F)n2)CC1,i,i,i,i,-4.6,i
Cc1oc(-c2ccc(Cl)cc2)nc1CS(=O)CC(=O)NCCCN1CC(C)CC(C)C1 (configuration not stated),i,i,54*,i,25.9,i
CCOc1cccc2sc(N(CCCN(C)C)C(=O)c3ccc(S(=O)(=O)N(C)Cc4ccccc4)cc3)nc12,i,i,i,i,39.1*,i
O=C(Nc1cc([N+](=O)[O-])ccc1C(=O)NCCN1CCOCC1)c1ccccc1,i,i,i,i,17.9,i
COc1ccc(NC(=S)NNc2ccc(C(=O)O)cc2)cc1,i,i,i,i,-3.6,i
O=C(CNC(=O)c1cccc(F)c1)N/N=C/c1cccs1,i,i,i,i,-9.3,i
COc1cc(S(=O)(=O)NCc2ccc3c(c2)OCO3)ccc1F,i,i,i,i,-1.8,i
CCOc1ccc2nc(N(CCCN(C)C)C(=O)c3ccc4c(c3)CCCC4)sc2c1,i,i,i,i,39.0*,i
SMILES,TRPC4 PAM,TRPC6 inh,TRPC4 agonist,TRPC6 activator,FID counter,TRPC4 block
O=[N+]([O-])c1cc([N+](=O)[O-])c2oc(-c3ccccc3)c(Br)c2c1O,i,i,i,i,46.9*,i
S=C(NCCc1ccccn1)NC1CCCCC1,i,i,97*,i,-0.1,i
Cc1nnc2sc(-c3csc4c3CCCC4)nn12,i,i,i,i,-7.3,-6*
Cc1cc(C)c(C)c(OCCCOc2cccc3cccnc23)c1,19*,i,i,i,-18.2,i
O=S(=O)(Cc1nnnn1-c1ccccc1)c1ccc(F)cc1,i,i,i,i,-3.1,i
Cc1ccc(-n2[nH]c(C)c(C=Nc3ccc(S(=O)(=O)Nc4nccs4)cc3)c2=O)cc1,i,i,i,i,-4.6,i
O=C(COc1coc(CN2CCN(c3ccc(F)cc3)CC2)cc1=O)NCC1CCCO1 (configuration not stated),i,i,i,i,.,i
C#CCOCCOCCOCCNc1nc(N2CCN(C(=O)[C@H]([C@@H](C)CC)n3cc([C@@H](N)CC(C)C)nn3)CC2)nc(N2CCN(C(=O)[C@H](CCCCN)n3cc([C@@H](N)CO)nn3)CC2)n1,i,i,i,i,38.3*,i
CC(=O)c1ccc2c(c1)N(C)c1ccccc1S2,i,i,i,i,-2.6,-6*
CC(C)Cn1c(-c2csc(C(C)C)c2)n[nH]c1=S,13*,i,i,i,-19.8,i
Cc1ccc(S(=O)(=O)Nc2ccc(Cl)cn2)cc1C,i,i,i,i,-10.7,i
Cc1c(C(=O)N2CCC[C@H]2C(N)=O)oc2c(F)cccc12,i,i,i,i,-3.5,i
Cc1cc(C)cc(-c2nnc(SCC(=O)c3ccc4c(c3)OCCO4)o2)c1,i,i,i,i,0.7,i
CCN(CCO)Cc1csc2cccc(Br)c12,i,i,i,i,-1.4,i
CN(C)C(CNc1ncnc2sc3c(c12)CCCC3)c1ccco1 (configuration not stated),i,i,121*,i,5.7,i
Cc1ccc(NC(=O)CNc2ccccc2CN(C)C2CCCCC2)cc1,i,i,i,i,30.8,-6*
CCCCN(CCCC)/C(N)=N/c1nc(C)cc(C)n1,i,i,i,i,0.2,-7*
Cc1cc(N2CCCN(C)CC2)nc2cc(Cl)ccc12,13*,i,i,i,12.7,i
c1coc(CN=C2NC(=NCc3ccco3)c3ccccc32)c1,i,i,i,i,1.2,-7*

# Source: PubChem
